Rad51 HR inh = human RAD51 strand exchange inhibitors, primary screen, biochemical, fluorescence; DNA repair protein RAD51 homolog 1 (Homo sapiens), Q06609; hRad51 DNA strand exchange, fluorescence dequenching; inhibition, % at 10 µM; 200,000 compounds, 0.085% hits; AID 1385, 2008;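 active means inhibition above 40% at the single screening dose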;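 further: 0% = DMSO control wells and 100% = blanks with heterologous ssDNA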
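Material: human Rad51–ssDNA filaments; Probe or stimulus: labelled 47-mer dsDNA for strand exchange; Doses: single 10 µM dose; Incubation: 37 °C 15-min filament assembly, 30-min compound preincubation, 15-min exchange; Technique: FRET fluorescence dequenching, excitation 485 nm, emission 520 nm; Measure: Fluorescence-based percent inhibition, control- and blank-normalised; Benchmarks: plate control and blank wells.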
KCC2 mod = KCC2 cotransporter modulators, thallium flux, primary screen, cell-based, HEK293 KCC2, FluoZin-2 fluorescence, MLSMR. 190,000 compounds, 2.2% hits. KCC2 cells, thallium flux FluoZin-2 fluorescence. B-score of Tl+ flux slope (higher = more flux/activation; lower = inhibition) at 10 µM. Solute carrier family 12 member 5 (Homo sapiens), Q9H2X9;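 active means thallium flux slope and its plate-corrected score both differing from the plate sample mean at a set confidence after two filtering rounds, in either direction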;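 further: slope of fluorescence scaled to starting intensity during 10 to 20 s after thallium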
PKD1 kinase inh = inhibitors of human PKD1 kinase, biochemical, fluorescence polarization. 200,000 compounds, 0.056% hits. AID 797, 2007. PKD1 kinase fluorescence polarization assay. inhibition, % (concentration not given with the values); in the data active means inhibition above about 50%
Target sequence (Q15139 whole entry, looked up): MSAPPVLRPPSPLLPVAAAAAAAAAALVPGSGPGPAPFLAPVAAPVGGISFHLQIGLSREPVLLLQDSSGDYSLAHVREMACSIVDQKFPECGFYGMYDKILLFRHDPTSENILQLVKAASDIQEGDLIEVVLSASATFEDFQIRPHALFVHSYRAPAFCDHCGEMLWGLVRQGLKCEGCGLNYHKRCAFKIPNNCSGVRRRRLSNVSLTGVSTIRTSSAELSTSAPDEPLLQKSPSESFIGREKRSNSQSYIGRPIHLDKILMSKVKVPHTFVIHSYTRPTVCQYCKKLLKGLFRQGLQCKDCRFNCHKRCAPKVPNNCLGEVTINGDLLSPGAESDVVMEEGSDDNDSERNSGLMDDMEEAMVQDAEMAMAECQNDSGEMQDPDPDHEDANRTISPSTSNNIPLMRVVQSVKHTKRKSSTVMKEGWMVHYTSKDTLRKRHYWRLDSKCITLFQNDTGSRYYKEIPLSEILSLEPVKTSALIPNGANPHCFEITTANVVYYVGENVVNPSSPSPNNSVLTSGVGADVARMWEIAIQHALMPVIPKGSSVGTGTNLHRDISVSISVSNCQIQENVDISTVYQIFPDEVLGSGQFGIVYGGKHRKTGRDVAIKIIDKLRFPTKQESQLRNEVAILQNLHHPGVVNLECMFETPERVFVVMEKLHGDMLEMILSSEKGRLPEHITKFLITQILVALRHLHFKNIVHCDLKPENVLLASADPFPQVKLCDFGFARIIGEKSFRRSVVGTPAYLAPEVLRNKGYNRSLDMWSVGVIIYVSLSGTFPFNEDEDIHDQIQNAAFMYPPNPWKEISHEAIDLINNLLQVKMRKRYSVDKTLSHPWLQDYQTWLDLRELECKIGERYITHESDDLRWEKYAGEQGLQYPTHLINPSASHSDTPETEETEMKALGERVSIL
ROMK mod = ROMK potassium channel modulators, primary screen, cell-based, thallium flux, MLSMR library; ATP-sensitive inward rectifier potassium channel 1 (Homo sapiens), P48048; Tet-inducible ROMK, thallium flux fluorescence; actives lie on both sides; B-score at 10 µM; 130,000 compounds, 2% hits;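 active means signal ratio slope over the read window, or its plate-corrected B-score, at least 3 SD from the plate mean, either direction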;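 further: B-score of the F/F0 ratio slope over 7 to 12 s after thallium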
KCC2 sec1 = KCC2 modulators in sodium-free buffer, confirmation, cell-based, HEK293 KCC2, thallium flux, secondary assay; shares compounds with KCC2 mod; FluoZin2 fluorescence; hits give high values; normalised thallium flux (F/F0 slope) at 10 µM; 3,700 compounds, 15% hits;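 active means thallium flux slope above the same plate's solvent-only control mean plus 3 SD; inconclusive means the two replicate wells disagree; inactive means no significant difference from solvent-only control wells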
KCC2 bumet counter = thallium flux persisting under bumetanide in KCC2 cells, confirmation, counter-screen for KCC2 modulator project, cell-based, HEK293 KCC2, FluoZin2, secondary assay 3. shares compounds with KCC2 mod. HEK293-KCC2 + bumetanide/ouabain; hits give high values. normalized thallium flux at 10 µM. 3,700 compounds, 49% hits;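 active means thallium entry rate above the same plate's blocked-transporter control wells by more than 3 SD; inconclusive means the two repeat wells disagree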;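 further: raw slope of fluorescence over initial fluorescence between 10 and 20 s after thallium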
KCC2 secondary2 = KCC2 modulators without ouabain present, confirmation, cell-based, HEK293 KCC2, thallium flux, FluoZin2, secondary assay 2; shares compounds with KCC2 mod; thallium flux FluoZin2 fluorescence; actives lie on both sides; F/F0 rise rate, 10–20 s post-thallium; normalized thallium flux at 10 µM; 3,700 compounds, 23% hits;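 active means thallium flux slope more than 3 SD above or below the plate's solvent-only control mean, mostly below; inconclusive means the two repeat wells disagreed; inactive means no significant shift from solvent-only controls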;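 further: raw slope with 0.1% DMSO as baseline and bumetanide as block control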
HEK counter1 = thallium flux modulation in parental HEK cells, confirmation, counter-screen for KCC2 modulator project, cell-based, counterscreen 1; thallium flux rate (normalised fluorescence) at 10 µM; 3,700 compounds, 46% hits; shares compounds with KCC2 mod; AID 1716, 2009; HEK293 parental cells, thallium flux FluoZin2, ouabain; baseline-ratio fluorescence slope, 10–20 s after thallium;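 active means thallium flux rate significantly above the same plate's solvent-only control wells, beyond their mean plus 3 SD; inconclusive means the two replicate wells gave conflicting results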
KCC2 ouabain = KCC2 inhibitors and activators, ouabain retest, confirmation, HEK-KCC2 cells; shares compounds with KCC2 mod; HEK293-KCC2, thallium flux FluoZin2 fluorescence; bidirectional: low = inhibitor, high = activator; raw Tl+ flux slope (below DMSO = inhibition, above = activation) at 10 µM; 3,700 compounds, 48% hits; AID 1717, 2009;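 active means thallium flux slope beyond 3 SD from same-plate DMSO control mean in most replicates, usually higher, sometimes lower; inconclusive means repeat tests gave conflicting results; inactive means no significant difference from controls in most replicates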;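 further: slope of initial-normalized fluorescence between seconds 10 and 20 after thallium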
HEK293 Tl flux2 = native HEK Tl+ uptake effects, second counter-screen – HEK cells, counterscreen 2, counter-screen for KCC2 modulator project, confirmation | 3,700 compounds, 33% hits | shares compounds with KCC2 mod | thallium flux slope at 10 µM | AID 1718, 2009 | HEK293 parental, thallium flux FluoZin-2 fluorescence slope;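 active means thallium flux slope above the same plate's solvent-control mean plus 3 SD in both duplicate wells; inconclusive means duplicate wells that disagreed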;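 further: run without ouabain in cells lacking the KCC2 cotransporter; slope of fluorescence scaled to its starting value between 10 and 20 s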
An asterisk follows results filed as active; u = inconclusive; x = not tested or not shown. This is a sample that favours compounds with a hit; in the whole collection about 3% have one here.

SMILES | Rad51 HR inh | KCC2 mod | PKD1 kinase inh | ROMK mod | KCC2 sec1 | KCC2 bumet counter | KCC2 secondary2 | HEK counter1 | KCC2 ouabain | HEK293 Tl flux2
COc1ccc(N2C(=O)NC(NC(=O)c3ccncc3)(C(F)(F)F)C2=O)cc1 (stereo not drawn) | 4 | x | -4 | x | x | x | x | x | x | x
CCNc1nc(SCCOc2ccc(Cl)cc2Cl)nc(N(C)C)n1 | 25 | -0.036 | -3 | -0.039 | x | x | x | x | x | x
NC(=O)COC(=O)/C=C/c1cccc(Br)c1 | 8 | -7.7* | 6 | 0.31 | 0.0092 | 0.0064 | 0.033 | 0.0079 | 0.021 | 0.01
Cc1ccc(/C(O)=C/C(=O)C(=O)NC23CC4CC(CC(C4)C2)C3)cc1 | -2 | 86* | x | x | 0.01 | 0.075* | 0.038 | u | 0.055* | 0.02*
O=c1[nH]c2ccc(S(=O)(=O)N3CCN(c4ccccc4F)CC3)cc2s1 | 1 | -4.8* | 8 | x | 0.0069 | 0.005 | 0.024* | 0.0068 | 0.013* | 0.0099
O=C(Nc1nnc(C2CC2)s1)c1cc([N+](=O)[O-])ccc1N1CCCCC1 | 1 | x | 14 | -0.32 | x | x | x | x | x | x
CC1CCc2sc(-c3n[nH]c(=S)o3)cc2C1 (stereo not drawn) | -6 | 39* | -2 | 1.9 | 0.021* | 0.1* | 0.032 | 0.03* | 0.053* | 0.015*
CCN(CC)CCNC(=O)C1CCC(=O)N1CCc1ccccc1 (stereo not drawn) | 7 | x | -9 | 0.24 | x | x | x | x | x | x
Cc1cc(C)n(-c2cccc(F)n2)n1 | 4 | x | -2 | -0.032 | x | x | x | x | x | x
CCCCC(CCC(=O)O)(C(=O)OCC)c1csc(Nc2ccccc2)n1 (stereo not drawn) | x | -3.9* | 0 | -1 | 0.0077 | 0.0065 | 0.034 | 0.0066 | 0.017* | 0.01
COC(=O)C1=C(C(=O)OC)[C@@H]2N(Cc3ccccc3)c3ccccc3[C@@]23C[C@@H](C(=O)OC)N(C(C)=O)C3=N1 | 5 | -1.1* | x | x | 0.0073 | 0.0046 | 0.034 | 0.0073 | 0.021 | 0.011
O=C(Nc1cc(S(=O)(=O)Nc2ccccc2Cl)ccc1O)c1sc2cc(Cl)ccc2c1Cl | -27 | 1.6 | -7 | 0.54 | x | x | x | x | x | x
FC(F)(F)c1ccc(-c2noc(CN3CCCN(C4CCCCC4)CC3)n2)cc1 | -1 | -1.8 | 9 | -1.9 | x | x | x | x | x | x
O=C1C=C(NCc2ccc3c(c2)OCO3)CC(c2ccccc2)C1 (stereo not drawn) | 5 | -1.9 | -5 | -0.13 | x | x | x | x | x | x
O=C(Nc1ccc2c(c1)OCCO2)c1cc(-c2ccccc2)nc2ccccc12 | 6 | -0.18 | 0 | x | x | x | x | x | x | x
CCOc1ccc(Nc2nc(Cc3nnc(SCC(=O)O)o3)cs2)cc1 | 3 | x | -1 | x | 0.005 | 0.005 | 0.027 | 0.0077 | 0.015* | 0.011
